# Data published in paper PMC7615941 (Cell, 2023).
# T1: human C5a receptor 1, FLAG-tagged, expressed in Sf9 for cryo-EM (human, UniProt P21730 2-350, alkylated with iodoacetamide)
# T1 sequence: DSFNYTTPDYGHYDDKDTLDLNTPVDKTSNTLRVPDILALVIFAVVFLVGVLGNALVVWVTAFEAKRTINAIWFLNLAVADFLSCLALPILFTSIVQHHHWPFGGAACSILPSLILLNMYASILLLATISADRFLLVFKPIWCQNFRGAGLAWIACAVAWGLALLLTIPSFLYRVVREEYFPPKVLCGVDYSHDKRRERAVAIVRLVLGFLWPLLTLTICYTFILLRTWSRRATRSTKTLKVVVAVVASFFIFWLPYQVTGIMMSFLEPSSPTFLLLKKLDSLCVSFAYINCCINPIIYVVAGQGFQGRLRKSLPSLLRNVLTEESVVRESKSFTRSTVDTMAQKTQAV
# T2: mouse C5a receptor 1, FLAG-tagged, expressed in Sf9 for cryo-EM (mouse, UniProt P30993 2-351, alkylated with iodoacetamide)
# T2 sequence: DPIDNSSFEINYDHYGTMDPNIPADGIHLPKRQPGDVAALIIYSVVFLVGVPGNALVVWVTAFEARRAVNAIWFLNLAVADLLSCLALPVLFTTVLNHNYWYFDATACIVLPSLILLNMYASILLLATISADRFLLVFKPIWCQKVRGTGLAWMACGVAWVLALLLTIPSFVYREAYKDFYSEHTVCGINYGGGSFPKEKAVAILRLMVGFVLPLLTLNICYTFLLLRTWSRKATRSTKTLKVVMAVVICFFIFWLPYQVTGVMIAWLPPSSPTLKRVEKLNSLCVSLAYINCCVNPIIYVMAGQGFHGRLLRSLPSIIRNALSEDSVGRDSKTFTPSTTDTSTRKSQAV
# T3: mC5aR1 (Mus musculus, UniProt P30993)
# T3 sequence (P30993 1-351): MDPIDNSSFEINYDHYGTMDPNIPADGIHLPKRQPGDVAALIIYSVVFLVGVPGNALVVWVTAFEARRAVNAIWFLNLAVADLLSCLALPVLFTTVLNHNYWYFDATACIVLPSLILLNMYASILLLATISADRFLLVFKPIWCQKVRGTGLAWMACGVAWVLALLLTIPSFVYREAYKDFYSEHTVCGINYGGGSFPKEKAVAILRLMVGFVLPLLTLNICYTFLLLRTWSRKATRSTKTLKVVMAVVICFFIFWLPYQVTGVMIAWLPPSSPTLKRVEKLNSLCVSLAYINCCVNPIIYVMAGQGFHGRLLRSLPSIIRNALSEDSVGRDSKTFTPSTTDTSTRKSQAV
# T4: C3aR (Homo sapiens, UniProt Q16581)
# T4 sequence (Q16581 1-482): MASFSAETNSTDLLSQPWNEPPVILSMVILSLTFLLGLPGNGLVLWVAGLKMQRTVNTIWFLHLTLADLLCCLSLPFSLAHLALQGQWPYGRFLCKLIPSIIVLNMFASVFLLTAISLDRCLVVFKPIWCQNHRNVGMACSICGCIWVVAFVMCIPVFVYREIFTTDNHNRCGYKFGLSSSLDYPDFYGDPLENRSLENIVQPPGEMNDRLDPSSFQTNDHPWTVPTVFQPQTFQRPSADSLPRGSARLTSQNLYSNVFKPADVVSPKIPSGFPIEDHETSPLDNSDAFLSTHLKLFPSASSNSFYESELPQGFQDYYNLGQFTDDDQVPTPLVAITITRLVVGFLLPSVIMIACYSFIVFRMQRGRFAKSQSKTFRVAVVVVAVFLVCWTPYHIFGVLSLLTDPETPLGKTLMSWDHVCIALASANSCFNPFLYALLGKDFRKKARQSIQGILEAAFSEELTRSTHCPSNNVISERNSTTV
# Key:
# [1] = biological target: C3aR with C-terminal SmBiT, in HEK-293 cells (human) (UniProt Q16581)
# [2] = test system: C5aR1; assay: G-protein coupling and βarr recruitment, C5aR1; type: cell-based; conditions: Figure 7A
# [3] = biological target: T1, human C5a receptor 1, FLAG-tagged, …; assay: cryo-EM structure
# [4] = biological target: T2, mouse C5a receptor 1, FLAG-tagged, …; assay: cryo-EM structure
# [5] = biological target: T3, mC5aR1; assay: NanoBiT βarr1/2 recruitment and endosomal trafficking, mC5aR1; type: cell-based; conditions: Figures 1I-1P, C5a^pep compared with hC5aR1
# Method in brief: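 HEK-293 cells, PEI transfection (DNA:PEI 1:3). Recruitment used 1 μg mC5aR1-SmBiT (C-terminal) with 3.5 μg LgBiT-βarr1/2 (N-terminal). Trafficking used N-SmBiT-βarr1/2 with N-LgBiT-FYVE. After 16-18 h, cells went into HBSS, 0.01% BSA, 5 mM HEPES pH 7.4, 10 μM coelenterazine at 0.1 million/100 μL. Incubation 90 min 37 °C, then 30 min RT. Three basal luminescence reads, then serially diluted ligand.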
# [6] = biological target: T3, mC5aR1; assay: GloSensor-based cAMP assay; type: cell-based
# [7] = biological target: T4, C3aR; assay: GloSensor-based cAMP assay; type: cell-based; conditions: Figure 7A; only at moderately high concentration (i.e., 1 μM)
# human complement anaphylatoxin C3a, sequence (P01024 672-748): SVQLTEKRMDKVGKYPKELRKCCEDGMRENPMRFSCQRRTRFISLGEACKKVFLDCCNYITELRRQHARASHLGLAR
molecule,measurement,setting,value
"EP141, pentadecameric peptide derived from and modified based on the carboxyl terminus of C3a","Emax of βarr1/2 recruitment to C3aR (NanoBiT), relative to C3a",[1],55 to 65 % of C3a
"C3a: complement anaphylatoxin, 77 amino acids, four-helix bundle; natural agonist of C3aR",transducer-coupling response at C5aR1,[2],did not exhibit any measurable transducer-coupling response
human complement anaphylatoxin C3a (from UniProt P01024 672-748) (ligand),EC50 of βarr1/2 recruitment to C3aR (NanoBiT),[1],10 to 20 nM
"human complement anaphylatoxin C5a (ligand, UniProt P01031 678-751, looked up) TLQKKIEEIAAKYKHSVVKKCCYDGACVNNDETCEQRAARISLGPRCIKAFTECCVVASQLRANISHKDMQLGR",binding result,[3],binds
same,binding result,[4],binds
"C5a: complement anaphylatoxin, 74 amino acids, four-helix bundle; natural agonist of C5aR1 (protein, left off: Trx, N-terminal, cleaved | His6, N-terminal, cleaved) TLQKKIEEIAAKYKHSVVKKCCYDGACVNNDETCEQRAARISLGPRCIKAFTECCVVASQLRANISHKDMQLGR","agonism, βarr recruitment and endosomal trafficking",[5],full agonism
same,"potency at mC5aR1 compared with hC5aR1, cAMP response",[6]; Figures 1G and 1H,slightly lower potency
same,"agonism, G-protein-mediated cAMP response","[6]; Figures 1G and 1H, mC5aR1",full agonists
same,"difference between human and mouse C5aR1, G-protein coupling",[6]; human vs mouse C5aR1,only a small difference
same,cross-reactivity with C3aR in G-protein-coupling assay,[7],some cross-reactivity
